From ChEMBL document CHEMBL1137008, “Cancer preventive agents 9. Betulinic acid derivatives as potent cancer chemopreventive agents” (Bioorg Med Chem Lett, 2009)

Tests used:
Raji [1] = assay: Inhibition of TPA-induced EBV-early antigen activation in human Raji cells assessed as EA induction at 10 molar ratio after 48 hrs relative to TPA; type: cell-based; design: scale not given: the % may be the effect or the level left; details: human gammaherpesvirus 4
How it was run: (§1)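 Raji cells (virus non-producer, spontaneous EA activation <0.1%) incubated 48 h at 37 °C with 4 mM n-butyric acid plus 32 pM TPA and compound in DMSO; smears stained by indirect immunofluorescence with NPC patient EBV-EA-positive serum, ≥500 cells counted; EA-positive cells expressed relative to butyrate+TPA control (100%); triplicates; IC50 as mol ratio to 32 pmol TPA.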

[2] = Cytotoxicity against human Raji cells assessed as cell viability at 100 molar ratio after 48 hrs by trypan blue staining method; type: cell-based; details: read-out: Activity
How it was run: (§2)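 Raji cells (EBV genome-carrying, Burkitt's lymphoma) grown in RPMI-1640 with 10% FBS; incubated 48 h at 37 °C with 4 mM n-butyric acid, 32 pM TPA and test compound in DMSO at stated compound/TPA molar ratio; viability determined by Trypan blue staining.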

Raji [3] = assay: Inhibition of TPA-induced EBV-early antigen activation in human Raji cells assessed as EA induction at 500 molar ratio after 48 hrs relative to TPA; type: cell-based; design: scale not given: the % may be the effect or the level left; details: human gammaherpesvirus 4; how it was run: as §1
[4] = Inhibition of TPA-induced EBV-early antigen activation in human Raji cells assessed as EA induction after 48 hrs relative to TPA; type: cell-based, human gammaherpesvirus 4; how it was run: as §1
Raji [5] = assay: Inhibition of TPA-induced EBV-early antigen activation in human Raji cells assessed as EA induction at 100 molar ratio after 48 hrs relative to TPA; type: cell-based; design: scale not given: the % may be the effect or the level left; details: human gammaherpesvirus 4; how it was run: as §1
[6] = Cytotoxicity against human Raji cells assessed as cell viability at 10 molar ratio after 48 hrs by trypan blue staining method; type: cell-based; details: read-out: Activity; how it was run: as §2
Raji [7] = assay: Inhibition of TPA-induced EBV-early antigen activation in human Raji cells assessed as EA induction at 1000 molar ratio after 48 hrs relative to TPA; type: cell-based; design: scale not given: the % may be the effect or the level left; details: human gammaherpesvirus 4; how it was run: as §1
[8] = Cytotoxicity against human Raji cells assessed as cell viability at 1000 molar ratio after 48 hrs by trypan blue staining method; type: cell-based; details: read-out: Activity; how it was run: as §2
[9] = Cytotoxicity against human Raji cells assessed as cell viability at 500 molar ratio after 48 hrs by trypan blue staining method; type: cell-based; details: read-out: Activity; how it was run: as §2

Structure (SMILES)	Activity (Raji [1]) [%]	viability at 48 h, 100 molar ratio [2] [%]	Activity (Raji [3]) [%]	IC50 [4] [molar ratio]	Activity (Raji [5]) [%]	viability at 48 h, 10 molar ratio [6] [%]	Activity (Raji [7]) [%]	viability at 48 h, 1000 molar ratio [8] [%]	viability at 48 h, 500 molar ratio [9] [%]
C=C(C)[C@@H]1CC[C@]2(C(=O)O)CC[C@]3(C)[C@H](CC[C@@H]4[C@@]5(C)CC[C@H](OC(=O)C[C@H](C)C(=O)O)C(C)(C)[C@@H]5CC[C@]43C)[C@@H]12	94.2	> 80	31.5	308	71	> 80	0	60	> 80
C=C(C)[C@@H]1CC[C@]2(C(=O)O)CC[C@]3(C)[C@H](CC[C@@H]4[C@@]5(C)CC(=O)C(C)(C)[C@@H]5CC[C@]43C)[C@@H]12	100	> 80	36.4	442	74.3	> 80	10.1	60	> 80
C=C(C)[C@@H]1CC[C@]2(C(=O)O)CC[C@]3(C)[C@H](CC[C@@H]4[C@@]5(C)CC[C@H](OC(=O)/C=C/C)C(C)(C)[C@@H]5CC[C@]43C)[C@@H]12	91.6	> 80	26.2	299	66.7	> 80	0	70	> 80
C=C(C)[C@@H]1CC[C@]2(C(=O)O)CC[C@]3(C)[C@H](CC[C@@H]4[C@@]5(C)CC[C@H](OC(=O)CCCCCCC/C=C\CCCCCCCC)C(C)(C)[C@@H]5CC[C@]43C)[C@@H]12	92.5	> 80	33.7	344	72.4	> 80	4.8	60	> 80
C=C(C)[C@@H]1CC[C@]2(C(=O)O)CC[C@]3(C)[C@H](CC[C@@H]4[C@@]5(C)CC[C@H](O)C(C)(C)[C@@H]5CC[C@]43C)[C@@H]12 [BETULINIC ACID]	100	> 80	37.2	403	75.1	> 80	7.9	60	> 80
C=C(C)[C@@H]1CC[C@]2(C(=O)O)CC[C@]3(C)[C@H](CC[C@@H]4[C@@]5(C)CC[C@H](OC(=O)C[C@H](C)CO)C(C)(C)[C@@H]5CC[C@]43C)[C@@H]12	93.1	> 80	29.3	303	70.1	> 80	0	70	> 80
